Measurements published in PMC4183726 (Journal of biomolecular screening, 2014).
Structures can show the parent of a compound that is named as a salt. Where two headings read alike, the source gives them in different places.

Assays:
MBD2-MBD [1] = biological target: T1, MBD2-MBD (Homo sapiens, UniProt Q9UBB5); test: TR-FRET dose-response; type: binding; conditions: for dose-response for inhibition of MBD2-MBD binding to methylated DNA (in words): TR-FRET, dose range tested up to 20 µM
SP-1 = SP-1 (Homo sapiens, UniProt P08047); test: TR-FRET counter screen with transcription factor SP-1 binding to DNA; conditions: for inhibition of SP-1 binding to DNA (in words): TR-FRET counter screen, dose response
SP-1, sequence (P08047 whole entry): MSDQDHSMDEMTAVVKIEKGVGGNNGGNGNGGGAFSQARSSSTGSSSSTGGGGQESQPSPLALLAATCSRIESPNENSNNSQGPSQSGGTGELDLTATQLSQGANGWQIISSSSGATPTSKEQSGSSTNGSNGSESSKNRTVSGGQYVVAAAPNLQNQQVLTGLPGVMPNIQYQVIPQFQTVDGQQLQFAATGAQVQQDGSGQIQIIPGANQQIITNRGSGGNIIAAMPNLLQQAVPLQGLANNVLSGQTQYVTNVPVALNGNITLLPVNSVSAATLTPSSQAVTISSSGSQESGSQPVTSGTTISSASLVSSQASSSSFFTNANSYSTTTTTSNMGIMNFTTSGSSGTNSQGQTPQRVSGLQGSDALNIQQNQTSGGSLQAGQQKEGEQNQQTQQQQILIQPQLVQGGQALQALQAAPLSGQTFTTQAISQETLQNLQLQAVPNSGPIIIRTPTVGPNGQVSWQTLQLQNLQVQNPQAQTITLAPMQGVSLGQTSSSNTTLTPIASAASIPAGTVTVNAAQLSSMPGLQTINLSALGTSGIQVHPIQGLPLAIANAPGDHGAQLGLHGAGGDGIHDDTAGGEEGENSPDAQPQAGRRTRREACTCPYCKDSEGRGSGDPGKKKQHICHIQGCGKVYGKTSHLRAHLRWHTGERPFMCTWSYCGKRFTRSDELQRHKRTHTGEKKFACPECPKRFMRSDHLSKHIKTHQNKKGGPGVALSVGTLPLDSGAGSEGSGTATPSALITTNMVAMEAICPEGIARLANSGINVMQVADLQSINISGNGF

MBD2-MBD [2] = biological target: T1, MBD2-MBD; conditions: read-out: EC50 of MBD2-MBD binding to DNA; FP assay
Procedure, shortened: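 His-tagged MBD2-MBD expressed in E. coli BL21 DE3 and purified by Ni-NTA and gel filtration. Protein dilution series in 10 mM Tris-HCl pH 7.4, 125 mM NaCl, 4% glycerol, 1 mM MgCl2, 0.5 mM EDTA, 0.5 mM DTT, 0.2% Tween-20. Added 10nM FAM-labelled hairpin oligo (CpG-methylated or unmethylated; annealed at 95°C, then ice). 1 h at 4°C with shaking, quadruplicate. Ex 470/em 525 nm; anisotropy plotted against protein concentration and curve-fitted.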

MBD2-MBD [3] = biological target: T1, MBD2-MBD; test: TR-FRET binding curves of MBD2-MBD to methylated and unmethylated DNA; conditions: read-out: EC50 of MBD2-MBD binding to DNA; TR-FRET assay
Procedure, shortened: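 His-tagged MBD2-MBD (25nM; E. coli-expressed, Ni-NTA and gel-filtration purified) in the FP binding buffer. FAM-labelled methylated or unmethylated hairpin oligo added as a dilution series, with 5 nM Tb-anti-His antibody. 1 h at 4°C with shaking. Ex 332 nm; emission 485 and 515 nm read after a 50 µsec delay over 400 µsec. No-protein 515/485 ratio subtracted; plotted against total DNA concentration and curve-fitted.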

MBD2-MBD [4] = biological target: MBD2-MBD (UniProt Q9UBB5 145-213); test: fluorescence polarization
MBD2-MBD (UniProt Q9UBB5 145-213), sequence (Q9UBB5 145-213): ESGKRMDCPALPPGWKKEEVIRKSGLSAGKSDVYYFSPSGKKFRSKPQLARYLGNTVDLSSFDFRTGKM

T1 sequence (Q9UBB5 145-213 limits assumed): as the sequence (Q9UBB5 145-213) above

Molecule	dose-response for inhibition of MBD2-MBD binding to methylated DNA (in words) (MBD2-MBD [1])	IC50 (MBD2-MBD [1]) [nM]	inhibition of SP-1 binding to DNA (in words) (SP-1)	further results
NC(Cc1cc(O)c(O)cc1O)C(=O)O (racemic) [6-Hydroxy-DL-DOPA]	failed to show appreciable inhibition	–	–	–
N[C@H](C(=O)O)[C@H]1C[C@@H]1C(=O)O [(2S,1S,2S)-2-(carboxycyclopropyl)glycine]	failed to show appreciable inhibition	–	–	–
O=C(O)C1=CC(=C(c2ccc(O)c(C(=O)O)c2)c2ccc(O)c(C(=O)O)c2)C=CC1=O [Aurintricarboxylic acid]	showed a sigmoidal dose-response	2.7	prevented binding of SP1 to DNA with similar potency	–
CCN(CC)CCOCCOC(=O)C1(c2ccccc2)CCCC1 [Carbetapentane citrate]	failed to show appreciable inhibition	–	–	–
CN(N=O)c1cc(O)ccc1O [Dephostatin]	failed to show appreciable inhibition	–	–	–
CC(=O)[C@]1(O)Cc2c(O)c3c(c(O)c2[C@@H](O[C@H]2C[C@H](N)[C@H](O)[C@H](C)O2)C1)C(=O)c1ccccc1C3=O [Idarubicin]	showed a sigmoidal dose-response	196	prevented binding of SP1 to DNA with similar potency	IC50 (SP-1): 580 nM
CN(N=O)c1ccc(O)c(O)c1 [Me-3,4-dephostatin]	failed to show appreciable inhibition	–	–	–
O=C1c2c(O)ccc(O)c2C(=O)c2c(NCCNCCO)ccc(NCCNCCO)c21 [Mitoxantrone]	showed a sigmoidal dose-response	94	prevented binding of SP1 to DNA with similar potency	IC50 (SP-1): 314 nM
unmethylated DNA: FAM-labeled hairpin oligonucleotide 5′-ATGCTCGTAGCACTTTTGTGCTACGAGCAT-3′ (unmethylated) (DNA, backbone not given here; FAM label, hairpin)	–	–	–	EC50 (MBD2-MBD [2]): > 1000 nM; EC50 (SP-1; read-out: EC50 of SP-1 binding to DNA, TR-FRET assay, binding curve): 22 nM; EC50 (MBD2-MBD [3]): > 1000 nM
ATGCTCGTAGCACTTTTGTGCTACGAGCAT (structured_DNA, 5-methyl-C at C6 and C24 (printed Cme)) [methylated hairpin FAM]	–	–	–	apparent K (half saturation) (MBD2-MBD [4]): 42.7 nM
